The text below walks through data of ChEMBL document CHEMBL4622923, “Discovery of 4-Phenylpiperidine-2-Carboxamide Analogues as Serotonin 5-HT2C Receptor-Positive Allosteric Modulators with Enhanced Drug-like Properties” (J Med Chem, 2020).

As a reminder, the Emax is the size of the effect at its maximum, as opposed to the concentration needed. For orientation: ED50 means the midpoint of the dose-response relation.

Calls of active or inactive are those of the source.

Series [1] addresses T1, 5-hydroxytryptamine receptor 2C (Homo sapiens) (UniProt P28335).
T1 sequence (whole entry): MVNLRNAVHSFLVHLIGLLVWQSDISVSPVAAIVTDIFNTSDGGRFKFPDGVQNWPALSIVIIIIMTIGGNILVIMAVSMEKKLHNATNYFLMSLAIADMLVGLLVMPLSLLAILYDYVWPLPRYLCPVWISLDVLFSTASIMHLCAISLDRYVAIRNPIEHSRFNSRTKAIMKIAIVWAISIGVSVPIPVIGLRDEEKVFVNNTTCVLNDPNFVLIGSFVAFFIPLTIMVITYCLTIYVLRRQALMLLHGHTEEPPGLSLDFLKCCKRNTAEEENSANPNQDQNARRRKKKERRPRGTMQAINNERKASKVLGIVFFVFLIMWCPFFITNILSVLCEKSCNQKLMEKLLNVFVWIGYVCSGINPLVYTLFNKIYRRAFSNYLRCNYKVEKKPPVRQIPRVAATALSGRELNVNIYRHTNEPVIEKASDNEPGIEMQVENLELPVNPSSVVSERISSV
In words: Positive allosteric modulation of human 5HT2CR expressed in CHO cells assessed as increase in 5-HT induced intracellular calcium release at 1 nM preincubated for 15 mins followed by 5-HT addition and measured at 1 secs interval for 360 secs by calcium 4 dye based FLIPR assay relative to 5-HT. The class given is functional, cell-based. In short, it runs like this: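 CHO cells stably expressing human unedited (INI) 5-HT2C receptor, serum-starved 3 h, then loaded 60 min at 37 °C with Calcium 4 dye and 2.5 mM probenecid in HBSS (pH 7.4). Compound added 15 min before 5-HT (10 pM–10 μM). FLIPR read every 1 s for 360 s; peak height; Emax by 4-parameter fit, 4–6 biological replicates in triplicate, relative to 5-HT alone.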
On the technique in general: A change in cytosolic calcium serves as a functional read-out for many receptors and channels.

Series [2] has as its target T2, 5-hydroxytryptamine receptor 2C (Homo sapiens, UniProt P28335).
T2 sequence (P28335 whole entry): T1 sequence (whole entry)
The experiment in a line: Agonist activity at human 5HT2CR expressed in CHO cells assessed as increase in intracellular calcium release at 1 nM incubated for 15 mins measured at 1 secs interval for 120 secs by calcium 4 dye based FLIPR assay relative to 5-HT. The series is classed as cell-based. To be noted: 0.001 µM. In short, it runs like this: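 h5-HT2CR (unedited INI isoform) stably expressed in CHO cells; cells plated ~24 h, serum-free medium 3 h, then Calcium 4 dye with 2.5 mM probenecid in Ca/Mg-free HBSS pH 7.4 for 60 min at 37°C plus 15 min at room temperature. Compound given alone, read for 15 min before 5-HT. Peak fluorescence is expressed relative to the 5-HT Emax. 4-6 biological replicates, each in triplicate.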

The target in series [3] is 5-HT2A receptor (Homo sapiens, UniProt P28223). In words: Positive allosteric modulation of human 5HT2AR expressed in CHO cells assessed as increase in 5-HT induced intracellular calcium release at 1 nM preincubated for 15 mins followed by 5-HT addition and measured at 1 secs interval for 360 secs by calcium 4 dye based FLIPR assay relative to 5-HT. The note with it: CHO cells expressing human 5HT2AR. The class given is cell-based. In short, it runs like this:
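CHO cells stably expressing human 5-HT2AR, serum-starved 3 h, then loaded with Calcium 4 dye plus 2.5 mM probenecid in HBSS (no Ca/Mg, pH 7.4) for 60 min at 37°C and 15 min at room temperature. Test compound added 15 min before 5-HT (10 pM-10 μM). FLIPR fluorescence read every 1 s for 360 s after 5-HT. Emax from 4-parameter fit, normalized to 5-HT maximum.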

The test system of series [4] is Rattus norvegicus. In words: Neurobiological activity in ip dosed Sprague-Dawley rat assessed as increase in number of rat choosing drug associated lever treated 15 mins prior to test by drug discrimination test. The class given is functional.
In series [5] the test system is Rattus norvegicus. The experiment in a line: Neurobiological activity in Sprague-Dawley rat assessed as increase in number of rat choosing drug associated lever at 0.75 mg/kg, ip treated 15 mins prior to test by drug discrimination test relative to control. The class given is functional. In short, it runs like this:
(§1)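 Male Sprague-Dawley rats (n = 13, 300–325 g) held at 80–90% free-feeding weight by water restriction. Trained to discriminate WAY163909 0.75 mg/kg ip from saline, 1 mL/kg, 15 min pretreatment. Two-lever, water-reinforced, FR20, 15 min sessions. Criterion ≥80% correct responding for 10 sessions. Test doses given ip 15 min pretest. Read-out: percentage of rats choosing the drug lever.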

In series [6] the test system is Rattus norvegicus. The experiment in a line: Neurobiological activity in Sprague-Dawley rat assessed as increase in number of rat choosing drug associated lever at 1 mg/kg, ip treated 15 mins prior to test by drug discrimination test relative to control. The series is classed as functional. In short, it runs like this:
as §1

The subject of series [7] is Rattus norvegicus. The experiment in a line: Neurobiological activity in Sprague-Dawley rat assessed as increase in number of rat choosing drug associated lever at 0.25 to 0.625 mg/kg, ip treated 15 mins prior to test by drug discrimination test. The series is classed as functional, organism-based. A digest of the protocol:
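Male Sprague-Dawley rats (n=13), water-restricted to 80-90% free-feeding weight, trained in a two-lever water-reinforced task (FR 20) to discriminate 0.75 mg/kg WAY163909 ip from saline (1 mL/kg). Test drug given ip 15 min before the 15-min session. Read-out is the percentage of rats choosing the drug lever. ED50 is taken from log-probit analysis.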

Series [8] deals with Rattus norvegicus. In words: Neurobiological activity in Sprague-Dawley rat assessed as increase in number of rat choosing drug associated lever at 0.5 mg/kg, ip treated 15 mins prior to test by drug discrimination test relative to control. The class given is functional. A digest of the protocol:
as §1

Series [9] deals with Rattus norvegicus. The experiment in a line: Neurobiological activity in Sprague-Dawley rat assessed as increase in number of rat choosing drug associated lever at 0.625 mg/kg, ip treated 15 mins prior to test by drug discrimination test relative to control. The class given is functional. A digest of the protocol:
as §1

5-HT2A receptor, sequence (P28223 whole entry): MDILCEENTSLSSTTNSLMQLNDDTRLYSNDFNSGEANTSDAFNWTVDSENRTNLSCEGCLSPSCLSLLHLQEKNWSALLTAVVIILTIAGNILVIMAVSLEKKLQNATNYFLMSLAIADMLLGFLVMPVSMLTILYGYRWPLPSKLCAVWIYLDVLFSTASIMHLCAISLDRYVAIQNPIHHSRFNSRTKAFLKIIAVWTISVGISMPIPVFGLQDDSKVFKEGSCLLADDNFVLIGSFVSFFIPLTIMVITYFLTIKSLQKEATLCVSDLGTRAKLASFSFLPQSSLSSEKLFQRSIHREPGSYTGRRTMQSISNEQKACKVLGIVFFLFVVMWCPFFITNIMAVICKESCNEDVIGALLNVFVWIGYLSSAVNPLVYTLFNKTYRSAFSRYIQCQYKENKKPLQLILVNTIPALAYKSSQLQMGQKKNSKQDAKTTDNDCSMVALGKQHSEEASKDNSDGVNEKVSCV

Consider `O=C(NCCN1CCOCC1)[C@@H]1C[C@H](C2CCCCC2)CCN1` (racemic), for which the maximum response (Emax) in [1] was 121%. For the same compound, the Activity result in [2] is on record as “Not Active”.
On to `O=C(N[C@H](CO)[C@H](O)c1ccccc1)[C@H]1C[C@@H](c2ccccc2)CCN1`, for which the maximal effect (Emax) in [1] came to 118%. For the same compound, the maximal effect (Emax) at 0.1 h, 0.001 µM in series [3] is 103%. The Activity result in series [2] is recorded as “Not Active”.
Consider `O=C(NC[C@H](O)CO)[C@@H]1C[C@H](CCc2ccccc2)CCN1`, for which the Emax in [1] came to 108%. In addition, the Activity result in series [2] is listed as “Not Active”.
As to `O=C(NC(CO)CO)[C@@H]1C[C@H](C2CCCCC2)CCN1` (racemic), in [1], the Emax was found to be 119%. Further, the Activity entry in series [2] is listed as “Not Active”.
The corresponding values for `O=C(NC[C@H](O)CO)[C@@H]1C[C@H](CCC2CCCCC2)CCN1` are 110% and “Not Active”.
As to `CC(C)(C)c1ccc(CC[C@@H]2CCN[C@H](C(=O)N[C@H](CO)[C@H](O)c3ccccc3)C2)cc1`, the maximal response (Emax) in series [1] was 115%. Besides, the Activity entry in series [2] is on record as “Not Active”.
Regarding `O=C(N[C@H](CO)[C@H](O)c1ccccc1)[C@H]1C[C@@H](CCc2ccccc2)CCN1`, in [1], the Emax turned out to be 109%. Moreover, in series [2], the Activity entry is given as “Not Active”.
The corresponding values for `O=C(NC(CO)CO)[C@@H]1C[C@H](CCc2ccccc2)CCN1` (relative stereo) are 101% and “Not Active”.
As to `O=C(NC[C@H](O)CO)[C@@H]1C[C@H](C2CCCCC2)CCN1` (mixture of isomers), the Emax in series [1] came to 118%. The Emax at 0.1 h, 0.001 µM in series [3] was 97.8%. In [2], the Activity entry is listed as “Not Active”.
On to `O=C(NCCCN1CCOCC1)[C@@H]1C[C@H](CCC2CCCCC2)CCN1` (racemic), for which the Emax in series [1] was 118%. The maximal response (Emax) at 0.1 h, 0.001 µM in [3] was 97.2%. In addition, in series [2], the Activity entry is on record as “Not Active”.
For the compound `Cc1ccc(CC[C@H]2CCN[C@@H](C(=O)N[C@H](CO)[C@H](O)c3ccccc3)C2)cc1`, the Emax in [1] was determined as 98.9%. The Activity result in [2] was “Not Active”.
Turning to `O=C(NC(CO)CO)[C@@H]1C[C@H](CCC2CCCCC2)CCN1` (relative stereo), the Emax in series [1] is 106%. For the same compound, in series [2], the Activity entry is recorded as “Not Active”.
Regarding `O=C(NCCN1CCOCC1)[C@@H]1C[C@H](CCc2ccccc2)CCN1` (racemic), the Emax in [1] is 94.2%. Besides, the Activity result in series [2] is “Not Active”.
`O=C(NCCN1CCOCC1)[C@@H]1C[C@H](CCC2CCCCC2)CCN1` (racemic): the Emax in series [1] is 110%. In addition, the Activity entry in series [2] is “Not Active”.
As for `c1cc2c3c(c1)[C@H]1CCC[C@H]1N3CCNC2`, in series [4], the ED50 came to 0.51 mg/kg. For the same compound, the Activity in [5] is 92%; in series [6], 100%; in series [8] it was 46%; in series [9], 54%. Besides, the outcome in series [7] was Active.
`O=C(NCCN1CCOCC1)[C@@H]1C[C@H](c2ccccc2)CCN1` (racemic): the Emax in [1] was 114%. For the same compound, the Activity entry in series [2] is “Not Active”.
The corresponding values for `O=C(N[C@H](CO)[C@H](O)c1ccccc1)[C@@H]1C[C@H](c2ccccc2)CCN1` are 103% and “Not Active”.
Turning to `O=C(N[C@H](CO)[C@H](O)c1ccccc1)[C@@H]1C[C@H](CCc2ccccc2)CCN1`, the Emax in series [1] was found to be 110%. Moreover, the Emax at 0.1 h, 0.001 µM in [3] came to 104%. Also, the Activity result in [2] is listed as “Not Active”.
As for `O=C(NC(CO)CO)[C@@H]1C[C@H](c2ccccc2)CCN1` (racemic), the Emax in [1] was 119%. Moreover, the Emax at 0.1 h, 0.001 µM in [3] stood at 99.3%. The Activity entry in series [2] was “Not Active”.
For the compound `O=C(NCCCN1CCOCC1)[C@@H]1C[C@H](CCc2ccccc2)CCN1` (racemic), the Emax in series [1] came to 118%. In series [3], the maximum response (Emax) at 0.1 h, 0.001 µM worked out at 97.9%. The Activity entry in series [2] is on record as “Not Active”.
On to `CC(C)(C)c1ccc(CC[C@H]2CCN[C@@H](C(=O)N[C@H](CO)[C@H](O)c3ccccc3)C2)cc1`, for which the Emax in [1] came to 107%. Moreover, the Activity entry in series [2] is on record as “Not Active”.
For the compound `CCCCCCCCCCC[C@@H]1CCN[C@H](C(=O)NCC(O)CO)C1` (relative stereo), in series [2], the Activity entry is “Not Active”.
On to `Cc1ccc(CC[C@@H]2CCN[C@H](C(=O)N[C@H](CO)[C@H](O)c3ccccc3)C2)cc1`, for which, in series [1], the Emax stood at 99.3%. The Activity entry in series [2] was “Not Active”.
